Where two headings read alike, the source gives them in different places. Each block holds one compound with its values, some of them ahead of it.
Columns and labels:
NTR1 mRNA [1] = details: breast cancer cells; cited from earlier work
PTEN mRNA = test: Northern blot reprobed for PTEN expression; format: cell-based, human; details: HT29 cells; blot stripped and reprobed
COX-2 mRNA = test: Northern blot of NT-induced COX-2 expression; format: cell-based, human; details: HT29 cells; NaBT 2.5 mM pretreatment 6 h, then 100 nM NT
IL-8 mRNA = test: RNase protection assay of IL-8 expression; format: cell-based, human; details: HCT116 cells; NaBT alone
NTR1 protein = test: Western blot of NTR1 protein expression; format: cell-based, human; details: SW480 and HT29 cells; 2.5 mM, 18 h
Outline: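 Cells were treated with 2.5 mM test compound or PBS vehicle for 18 h, then lysed in cell lysis buffer. Equal protein was run on bis-Tris gels and transferred to PVDF. Blots were incubated overnight in TBST with anti-human NTR1 antibody, then HRP secondary for 1 h, and detected by ECL. Blots were stripped and reprobed for β-actin; NTR1 bands were quantified densitometrically relative to β-actin.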

c-myc mRNA = test: Northern blot of c-myc expression; format: cell-based, human
Outline: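 HCT116 cells in McCoy's 5A with 10% FBS were serum-starved 24 h, pretreated with 2.5 mM test compound for 6 h, then given 100 nM NT or PBS vehicle for a further 0.5, 1 and 2 h. Total RNA (35 µg) was run on 1.2% agarose/formaldehyde gels and blotted to nylon. Blots were hybridised 8–12 h at 65°C with a 32P-UTP cRNA c-myc probe, read by autoradiography and reprobed for GAPDH.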

NTR1 mRNA [2] = test: Northern blot of NTR1 mRNA expression in CRC cell lines; format: cell-based, human
NTR1 promoter = test: NTR1 promoter-luciferase reporter assay; format: cell-based, human
[3] = system: cholecystokinin-B receptor mRNA; test: RNase protection assay, CCK; format: cell-based, human; details: HT29 and SW480 cells; 2.5 mM NaBT, 20 h
phospho-ERK1/2 = test: Western blot of phospho-ERK1/2; format: cell-based, human; details: SW480 and HCT116 cells; 18 h; NaBT 2.5 mM, apicidin 1 µM, Emodin 20 µM
Outline: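 HCT116 and SW480 cells were exposed 18 h to test compounds or DMSO vehicle. Whole-cell protein was extracted, run on bis-Tris gels and transferred to PVDF. Blots were probed overnight in TBST with phospho-ERK1/2 and total ERK1/2 antibodies, then HRP secondary for 1 h, and detected by ECL. pERK1/2 signal was quantified densitometrically relative to total ERK1/2.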

[4] = system: gastrin-releasing peptide receptor mRNA; test: RNase protection assay, gastrin-releasing peptide receptor mRNA; format: cell-based, human; details: NaBT treatment; data not shown
CCK-A receptor mRNA = test: RNase protection assay, CCK-A receptor mRNA; format: cell-based, human; details: NaBT treatment; data not shown
ERK = details: human hepatocellular carcinoma cells; cited from earlier work
[5] = HT29 cells, treatment for 4h, confirmed using SW620 cells
[6] = all NTR1-positive cell lines tested: HT29, HCT116, SW480, SW620, KM20, HDACi

Compound: [Cl-].[Li+] [LiCl]
- NTR1 mRNA (NTR1 mRNA [1]): increased

- IL-8 expression (IL-8 mRNA): slightly increased IL-8 expression
- cholecystokinin-B receptor mRNA expression [3]: did not affect mRNA expression
- gastrin-releasing peptide receptor mRNA expression [4]: did not affect mRNA expression
- CCK-A receptor mRNA expression (CCK-A receptor mRNA): did not affect mRNA expression
Compound: CCCC(=O)[O-].[Na+] [NaBT, Sodium butyrate]
- PTEN expression (PTEN mRNA): increased PTEN expression
- NT-induced COX-2 expression (COX-2 mRNA): blocked
- NTR1 protein expression (NTR1 protein): decreased NTR1 protein expression
- basal c-myc expression (c-myc mRNA; HCT116 cells): decreased basal c-myc expression
- NT-stimulated c-myc induction (c-myc mRNA; NaBT 2.5 mM pretreatment 6 h, then 100 nM NT): prevented NT-stimulated c-myc induction
- NTR1 expression (mRNA) (NTR1 mRNA [2]; SW480, HCT116 (Fig.1B), SW620, KM20 (data not shown), NaBT): inhibited NTR1 expression
- NTR1 promoter activity (NTR1 promoter; SW480 and HCT116 cells, 2.5 mM NaBT, 20 h): dramatically decreased NTR1 promoter activity
- phospho-ERK1/2 levels (phospho-ERK1/2): significantly decreased phospho-ERK1/2 levels

Compound: COc1cccc(-c2cc(=O)c3ccccc3o2)c1N [PD98059]
- NTR1 mRNA expression (NTR1 mRNA [2]; HCT116 and SW480 cells (also SW620, KM20 data not shown), 16 h, Uo126 0.5-5 µM, PD98059 20 µM, SB-203580 10 µM): identical to those using Uo126

Compound: C[S+]([O-])c1ccc(-c2nc(-c3ccncc3)c(-c3ccc(F)cc3)[nH]2)cc1 (centres unmarked) [SB-203580]
- NTR1 mRNA expression (NTR1 mRNA [2]): did not affect NTR1 expression

Compound: Cn1cc(C2=C(c3ccc(Cl)cc3Cl)C(=O)NC2=O)c2ccccc21 [SB-216763]
- NTR1 mRNA expression (NTR1 mRNA [2]; HT29 and SW480 cells, GSK-3β inhibitor over a time course): significantly upregulated NTR1 mRNA expression
- NTR1 mRNA suppression resulting from NaBT treatment (NTR1 mRNA [2]; HT29 cells, pre-treated 30 min, then combination with NaBT for 6 h): partially attenuated

Compound: CC(/C=C/C(=O)NO)=C\[C@@H](C)C(=O)c1ccc(N(C)C)cc1 [TSA, Trichostatin A]
- NTR1 mRNA expression (NTR1 mRNA [2]; [5]): significantly decreased NTR1 mRNA expression
- NTR1 mRNA expression (NTR1 mRNA [2]; [6]): suppressed NTR1

Compound: N#CC(=C(/N)Sc1ccccc1N)/C(C#N)=C(/N)Sc1ccccc1N [Uo126]
- NTR1 mRNA expression (NTR1 mRNA [2]): suppressed NTR1 mRNA expression in a time- and dose-dependent fashion
- decrease in NTR1 promoter activity (NTR1 promoter; SW480 cells, 5 µM, 16 h): approximately 70%

Compound: CCC(=O)CCCCC[C@@H]1NC(=O)[C@H]2CCCCN2C(=O)[C@H]([C@@H](C)CC)NC(=O)[C@H](Cc2cn(OC)c3ccccc23)NC1=O [apicidin]
- NTR1 mRNA expression (NTR1 mRNA [2]; [5]): significantly decreased NTR1 mRNA expression
- NTR1 mRNA expression (NTR1 mRNA [2]; [6]): suppressed NTR1
- phospho-ERK1/2 levels (phospho-ERK1/2): significantly decreased phospho-ERK1/2 levels

Compound: Cc1cc(O)c2c(c1)C(=O)c1cc(O)cc(O)c1C2=O [emodin]
- phospho-ERK1/2 levels (phospho-ERK1/2): did not affect ERK1/2 levels

Compound: Nc1ccccc1NC(=O)c1ccc(CNC(=O)OCc2cccnc2)cc1 [entinostat]
- NTR1 mRNA expression (NTR1 mRNA [2]; [6]): suppressed NTR1

Compound: CCCC(CCC)C(=O)O [valproic acid]
- activation of ERK (ERK): decreased activation of ERK
- NTR1 mRNA expression (NTR1 mRNA [2]; [6]): suppressed NTR1

Compound: Neurotensin [NT]
- c-myc expression (c-myc mRNA; 100 nM NT, 0.5 h, 1 h and 2 h, serum-starved cells): increased c-myc expression in time-dependent fashion
